High-throughput results deposited in PubChem by several laboratories.
An excerpt weighted towards active compounds, which were near 2.5% of everything screened.
UCH37 inh = blocks the human deubiquitinase UCH37. Q9Y5K5. purified proteasome/UCH37, Ub-AMC cleavage fluorescence. inhibition, % (test concentration not listed). 330,000 compounds, 0.33% hits;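 active means mean inhibition over replicate wells above about 20%, limit read from the data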;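 further: 0% = compound-free wells with enzyme and 100% = wells lacking proteasome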
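Material: human UCH37 enzyme supplied as purified proteasome complex / Amount: 0.15 nM proteasome as dispensed / Buffer or medium: pH 7.4 Tris-HCl (50 mM) with ovalbumin, ATP-MgCl2, DTT / Times: preincubation 30 min, reaction 25 min, room temperature / Technique: AMC fluorescence from Ub-AMC cleavage, excitation 355 nm, emission 460 nm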
MEKK3 PB1 HTS = raises or lowers MEK5 binding to the human MEKK3 PB1 domain. bead-based flow cytometry, Alexa488-MEK5 binding to MEKK3; actives lie on both sides; 0 = blocked by unlabeled MEK5, 100 = vehicle. binding response (% of control), % at 10 µM. 290,000 compounds, 1.4% hits. AID 1529;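 active means binding response more than 3 SD above or below the average of its plate-row segment, actives on both sides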;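 further: Alexa488 bead fluorescence after subtracting the streptavidin-only scavenger bead signal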
Target sequence (Q99759 whole entry, looked up, the tested form may be a part): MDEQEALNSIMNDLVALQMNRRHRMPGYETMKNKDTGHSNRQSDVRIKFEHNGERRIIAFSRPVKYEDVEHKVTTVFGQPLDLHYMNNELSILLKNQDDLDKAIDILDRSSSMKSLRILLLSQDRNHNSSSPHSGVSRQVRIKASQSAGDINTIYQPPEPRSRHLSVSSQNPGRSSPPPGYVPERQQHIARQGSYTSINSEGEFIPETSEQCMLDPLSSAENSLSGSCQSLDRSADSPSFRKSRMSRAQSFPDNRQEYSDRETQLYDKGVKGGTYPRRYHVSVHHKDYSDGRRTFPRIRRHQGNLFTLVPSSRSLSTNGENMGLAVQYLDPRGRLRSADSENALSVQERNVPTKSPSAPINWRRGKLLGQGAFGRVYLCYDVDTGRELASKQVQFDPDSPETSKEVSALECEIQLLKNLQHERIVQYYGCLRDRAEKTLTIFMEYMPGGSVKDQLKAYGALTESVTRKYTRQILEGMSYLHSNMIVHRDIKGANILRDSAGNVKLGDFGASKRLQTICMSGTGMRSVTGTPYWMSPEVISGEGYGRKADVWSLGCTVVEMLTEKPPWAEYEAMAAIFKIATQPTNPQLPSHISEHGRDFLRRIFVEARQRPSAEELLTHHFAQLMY
MEKK2wt PB1 HTS = raises or lowers MEK5 binding to wildtype human MEKK2 PB1 domain; Q9Y2U5; bead flow cytometry, Alexa488-MEK5 binding to MEKK2 WT; actives lie on both sides; binding response (% of control), % at 10 µM; 290,000 compounds, 1.1% hits; AID 1531; in the data active means binding response below about 67% or above about 130%
Rce1 inhib = yeast Ras-converting enzyme inhibition. yeast membranes, quenched prenylated peptide cleavage fluorescence. calls only. 290,000 compounds, 0.27% hits. AID 2563;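 active means fall in fluorescence gain of 50% or more versus controls, with final raw signal at or below 3038400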;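 further: plate controls were neutral control wells for no effect and wells lacking membranes for full effect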
MEKK2 mut-MEK5 = signal of MEK5 binding to mutant human MEKK2 PB1 domain; bead flow cytometry, Alexa488-MEK5 binding to MEKK2 mutant; percent response, % at 10 µM; 290,000 compounds, 0.35% hits; AID 1530; in the data active means percent response above about 24%, passing the limit was not always enough
T cell HTS = T cell immune modulation candidate | 2C CD8+ T cell-vesicle binding, flow cytometry; active compounds read low | response (vesicle binding), % at 7 µM | 330,000 compounds, 0.068% hits | AID 2052;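 active means response, share of CD8 T cells binding vesicles, and their 90th percentile fluorescence all below set limits, cut at about 80% in these data, passing the limit was not always enough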;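 further: values below 100% mean blocked vesicle binding to the CD8+ T cells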
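Test system: purified 2C TCR transgenic mouse naive CD8+ T cells. Probe or stimulus: QL9-peptide-loaded Drosophila micro-vesicles bearing Ld, ICAM-1 and B7-1. Incubation: binding step 1.5 h, 37 °C, antibody labelling 20 min, ice. Measured by: flow cytometry of vesicle-bound cells.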
An asterisk follows results filed as active; i = inactive; x = no result given; + = active, no number; ! = not active in a repeat; [ ] = dose if it differs, or a comment.

SMILES | UCH37 inh | MEKK3 PB1 HTS | MEKK2wt PB1 HTS | Rce1 inhib | MEKK2 mut-MEK5 | T cell HTS
C#CCOCCOCCOCCNc1nc(N2CCN(C(=O)[C@H](Cc3cc4ccccc4[nH]3)n3cc([C@@H](N)Cc4ccc(O)cc4)nn3)CC2)nc(N2CCN(C(=O)[C@H](Cc3cc4ccccc4[nH]3)n3cc([C@@H](N)CC(C)C)nn3)CC2)n1 | x | 98 | 201* | x | 54* | x
CCOC(=O)c1c(-c2ccccc2)oc2ccc(OCC(O)CN(C)C)cc12 (stereo not drawn) | -285 | 107 | 162* | i | 25* | 212
Cc1ccc(S(=O)(=O)Cc2cn3cccnc3n2)cc1 | -292 | 89 | 90 | + | -8 | x
CCOc1ccc(N(CC(=O)NC2CC3CCC2C3)S(=O)(=O)c2ccccc2)cc1 (stereo not drawn) | x | 101 | 101 | + | -4 | 292
CCC(C)c1ccccc1OCCCCN1CCCC1 (stereo not drawn) | 31* | 107 | 110 | i | -1 | 478
COc1ccc(CN2C(=O)CSC2=NN=Cc2cccs2)cc1 | 3 | x | x | x | x | x
CSc1ccc(-c2cc(=O)c3ccccc3o2)cc1 | i | 89 | 90 | i | -4 | 559
COc1ccc2c(CCNC(=O)c3ccc([N+](=O)[O-])cc3)c[nH]c2c1 | 27* | 100 | 102 | i | 3 | 249
O=C1c2cccc(OCC(=O)N3N=C(c4cccs4)CC3c3ccc(F)cc3)c2CCN1Cc1cccnc1 (stereo not drawn) | -82 | 102 | 92 | + | -1 | 147
CS(=O)(=O)c1nc(-c2ccccc2)cc(-c2ccccc2)c1C#N | 3 | 106 | 105 | i | 3 | 419
Cc1ccc(C(=O)COC(=O)c2ccc(Cl)c(N)c2)s1 | 2 | x | x | x | x | 204
CCOc1ccc(Br)cc1C=NO | 3 | x | x | x | x | x
Cc1cc(-c2ccccc2)nc(NN=Cc2cccnc2)n1 | 5 | x | x | x | x | x
Cc1ccc(-n2c(SCC(=O)N3CCCc4ccccc43)nnc2-c2cccnc2)c(C)c1 | 2 | 97 | 91 | x | 3 | 227
CCOc1ccc(C=NO)cc1 | 0 | x | x | x | x | x
CC[n+]1c(C=C2C=C(C)OC(C)=C2)sc2ccccc21 | 23* | 100 | 100 | i | -2 | x
O=C(Nc1ccc(OC(F)(F)F)cc1)Nc1cccc([N+](=O)[O-])c1 | 31* | 109 | 119 | i | 23 | 314
Cc1cc(C=NNC(=O)Cn2c3ccccc3c(=O)c3ccccc32)c(C)n1-c1ccc(Cl)cc1 | -8 | x | x | x | x | x
Cc1nn(-c2ccccc2)c(Cl)c1C=NNC(=O)c1[nH]ncc1Br | 1 | x | x | x | x | x
CCCCN1C(=O)C2(NNc3ccccc3O2)c2ccccc21 (stereo not drawn) | 5 | 108 | 54* | i | 20 | 290
CCc1n[nH]c2c1C(=NO)CC(c1ccccc1)C2 (stereo not drawn) | 4 | x | x | x | x | x
O=C(CSc1nnc(SCc2cccc3ccccc23)s1)NN=C/C=C/c1ccccc1[N+](=O)[O-] | 3 | x | x | x | x | x
CCC(Sc1nc(N)cc(=O)[nH]1)C(=O)NC(C(=O)OC)c1ccccc1 (stereo not drawn) | 32* | 99 | 98 | i | -1 | 578
CC(=O)C(=NNc1ccc(Br)cc1)N1CCCc2ccccc21 | 6 | x | x | x | x | x
CN(C)CCCN(C(=O)c1ccc(S(=O)(=O)N2CCc3ccccc32)cc1)c1nc2ccc(Cl)cc2s1 | 6 | 107 | 181* | i | 33* | 415
SMILES | UCH37 inh | MEKK3 PB1 HTS | MEKK2wt PB1 HTS | Rce1 inhib | MEKK2 mut-MEK5 | T cell HTS
Cc1ccccc1C=NNc1ccnc2cc(Cl)ccc12 | -10 | x | x | x | x | x
CCC1=C[C@H]2CN(C1)Cc1c([nH]c3ccccc13)[C@@](C(=O)OC)(c1cc3c(cc1OC)N(C)[C@H]1[C@@](O)(C(=O)OC)[C@H](OC(C)=O)[C@]4(CC)C=CCN5CC[C@]31[C@@H]54)C2 | x | 111 | 183* | x | 32* | x
C(=NNCc1ccccc1)c1ccc2nccnc2c1 | 6 | x | x | x | x | x
CCC1C(=O)N=C(SCC(=O)Nc2ccccc2)NC1=O (stereo not drawn) | 0 | 110 | 104 | i | 3 | 469
c1coc(-c2ccnc3ncnn23)c1 | x | 90 | 92 | + | -6 | 279
O=C(Cc1ccc(Cl)cc1)OCC(=O)N1CCCCCC1 | 2 | x | x | x | x | 61*
O=c1cc(-c2ccco2)nc(SCc2cccc(Cl)c2)[nH]1 | -1 | 99 | -8.0* | i | -4 | 340
COc1ccc(S(=O)(=O)/N=C2\C=C(Nc3ccc(O)cc3)C(=O)c3ccccc32)cc1 | x | 101 | 90 | i | -5 | 200
